Rows were chosen to be rich in hits. Some 3% of all compounds tested hit in one or more screens of this group.
ABHD5 PLIN5 PPI: ABHD5-PLIN5 protein interaction inhibition; Q00G26+Q8WTS1; Split G. princeps luciferase complementation, luminescence, 4 h; inhibition, % at 4 µM; actives 0.78% (n = 360,000); AID 602281;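 active means inhibition above the mean inhibition across every tested compound plus 3 SD, cut at about 22% in these data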;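 further: 0% = DMSO only wells and the 100% control is not disclosed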
B2AR ag: human beta-2 adrenergic receptor agonism by FAP | Am2.2-beta2AR cells, FAP receptor internalization, flow cytometry | response, % (concentration not given with the values) | actives 0.43% (n = 340,000) | AID 504454;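 active means response above a set limit, near 3 SD of response in nonfluorescent compounds, cut at about 42% in these data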
MC4R barr agon: agonists of human melanocortin 4 receptor (MC4R) beta-arrestin | activation, % at 8.9 µM | P32245 | actives 0.98% (n = 360,000) | U2OS MC4R beta-arrestin complementation, luminescence; percent of melanotan II response, DMSO zero | AID 540308;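 active means activation above a per-plate cutoff, the mean activation of sample wells on that plate plus 3 SD, cut at about 8% in these data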
Target sequence (P32245 whole entry, looked up): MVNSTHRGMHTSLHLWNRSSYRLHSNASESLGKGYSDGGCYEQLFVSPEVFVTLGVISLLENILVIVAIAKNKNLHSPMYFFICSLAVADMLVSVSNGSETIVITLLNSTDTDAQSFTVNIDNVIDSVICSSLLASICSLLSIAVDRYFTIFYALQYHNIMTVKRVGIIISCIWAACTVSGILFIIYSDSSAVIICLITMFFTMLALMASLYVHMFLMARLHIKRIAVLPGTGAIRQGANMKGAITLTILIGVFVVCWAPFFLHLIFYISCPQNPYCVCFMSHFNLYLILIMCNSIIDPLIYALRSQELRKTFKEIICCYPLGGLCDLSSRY
MC4R antagonist: blocks human MC4R cAMP signaling | AID 540295 | MC4R-expressing cells, MTII-stimulated cAMP, LANCE TR-FRET | inhibition, % at 6.5 µM | P32245 | actives 0.48% (n = 360,000);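 active means inhibition above its plate's cutoff, the mean of tested wells on that plate plus 3 SD, cut at about 29% in these data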;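 further: 0% = Melanotan II alone and 100% = Melanotan II plus saturating MCL0020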
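System: U2OS-MC4R stable cell line; Technique: Eu-cAMP/anti-cAMP TR-FRET, emission 671 nm; Repeats: single well per compound; Also added: Melanotan II; Dosing: one concentration, 6.5 µM nominal; Schedule: 30-min compound, 1-h challenge, 1-h detection, room temperature.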
PfG6PD inh: PfG6PD (Plasmodium falciparum) enzyme inhibition. inhibition, % at 20 µM. PfGluPho enzyme, NADPH resazurin-diaphorase fluorescence. actives 0.78% (n = 350,000);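 active means inhibition reaching at least a set limit at 20 µM in the primary screen, cut at about 59% in these data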;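 further: 0% = DMSO wells with substrate and 100% = DMSO wells lacking glucose-6-phosphate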
MC4R barr ag: human MC4R beta-arrestin agonism confirmation. U2OS MC4R beta-arrestin recruitment, luminescence; scaled DMSO 0%, Melanotan II 100%. shares compounds with MC4R barr agon. activation, % at 8.9 µM. actives 31% (n = 2,400);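 active means mean activation across replicates above the hit cutoff set in the earlier primary screen, cut at about 8% in these data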
MOR DOR agonist: counter-screen for MC4R agonists: agonists of mu-delta opioid heterodimer. shares compounds with MC4R barr agon. U2OS PathHunter beta-arrestin, beta-gal luminescence; percent of deltorphin B response, DMSO zero. activation, % at 9.2 µM. actives 5.8% (n = 2,400). AID 602194;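 active means mean activation across replicates exceeds the hit threshold derived in the earlier primary screen, cut at about 18% in these data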;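 further: 100% = deltorphin B at 0.9 µM final and 0% = DMSO alone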
* marks the source's active call; other numbers are inactive results; x = no result shown.

SMILES	ABHD5 PLIN5 PPI	B2AR ag	MC4R barr agon	MC4R antagonist	PfG6PD inh	MC4R barr ag	MOR DOR agonist
Cc1ccc(-c2nn(CCC(=O)NN3CCOCC3)c(=O)c3ccccc23)cc1	5.3	-0.7	-0.6	2.8	0.5	x	x
COc1ccc(-c2ccc(-c3noc(-c4ccccc4OC)n3)c(OC)n2)cc1	-5.2	-2.3	10.4*	5.1	11.3	2.4	1.5
CC(=O)Nc1ccc(/C=C/c2nc3ccccc3o2)cc1	-2.6	-7.2	-1.2	1.7	13.2	x	x
Cc1c(CC(=O)N2C[C@H]3C[C@@H](C2)c2cccc(=O)n2C3)c(=O)oc2cc3occ(C(C)(C)C)c3cc12	9.2	-25.8	-0.8	-12.2	5.5	x	x
O=C(c1ccc(Br)cc1)c1sc(N2CCOCC2)nc1-c1ccccc1	-2.9	-5.8	-4.0	11.2	26.6	x	x
Cc1nc2sc3c(=O)[nH]nnc3c2c(C)c1Br	1.3	12.8	2.3	10.0	-9.1	x	x
Cc1ccc(-c2nn3c(C)nnc3s2)cc1NC(=O)c1ccc(-c2cccc(Cl)c2)o1	18.5	14.6	13.2*	2.3	18.5	0.3	2.7
Cc1noc(C)c1CSc1nc2sc(C)c(C)c2c(=O)n1-c1ccccc1	-7.3	-7.4	11.3*	6.6	-10.2	-1.7	5.2
COc1cccc(-c2nc(NC(C)C)c3ccccc3n2)c1O	-3.7	1.7	-1.7	1.5	33.1	x	x
CC(C)COC(=O)N(C)C[C@@H]1OCc2cnnn2CCCC(=O)N([C@H](C)CO)C[C@@H]1C	4.6	x	0.5	9.2	5.7	x	x
COc1cccc(-c2noc(-c3ccc4c(c3)OCO4)n2)c1	-3.4	9.0	11.1*	5.3	14.1	0.4	3.1
COc1ccc(CNC(=O)c2ccc(Cl)c(S(=O)(=O)N3CCOCC3)c2)cc1OC	-1.3	7.5	-1.0	6.8	-4.1	x	x
N#C/C(=C\c1cccc([N+](=O)[O-])c1)C(=O)Nc1cccnc1	-5.5	2.2	-1.2	22.4	1.5	x	x
Cc1cc(F)ccc1C(O)c1ncc(-c2ccccc2Cl)[nH]1 (configuration not stated)	-4.8	x	0.4	-8.1	x	x	x
O=C(COc1cc(Cl)c(Cl)cc1Cl)Nc1cccc(O)c1	-12.7	-0.2	19.6*	23.3	-5.4	7.2	8.5
O=C(CSc1nnc(-c2ccc(O)cc2)n1Cc1ccco1)c1ccccc1	2.2	-1.3	-3.5	12.5	-16.8	x	x
Cc1cccc(NC(=S)N/N=C/c2ccc(Cl)c([N+](=O)[O-])c2)c1	-5.9	0.5	22.1*	18.2	-16.3	5.4	8.8
COc1ccc(-c2cc(C#N)nc(Oc3ccc(Cl)cc3)n2)cc1	1.6	6.5	10.8*	2.0	-3.6	2.4	3.0
Cc1ccc(NC(=O)c2ccc([N+](=O)[O-])o2)c(C)c1	-5.2	8.9	-0.8	2.6	8.4	x	x
O=C(CNS(=O)(=O)c1ccccc1)NCC(=O)N1CCCCC1	1.7	-7.6	-1.3	3.5	0.9	x	x
O=C(Nc1nc(-c2ccc(F)c(F)c2)cs1)c1ccc(OCC2CCCO2)cc1 (configuration not stated)	1.3	-3.6	16.9*	1.2	4.0	2.9	28.0*
CC(=O)Nc1cc(-c2ccc(C(=O)NC3CC3)cc2)cn2c(-c3cccc(C(C)=O)c3)cnc12	2.2	x	16.4*	11.9	x	18.3*	2.9
CCOC1=C2[C@@H](CN(S(=O)(=O)c3ccc(C)cc3)[C@H]2c2ccccc2F)[C@H]2C(=O)NC(=O)[C@H]2C1	0.4	x	x	x	x	x	x
O=C(CCC(=O)N(CC(=O)NC1CCCC1)c1ccccc1F)Nc1nccs1	-4.2	-4.4	-0.2	6.5	-9.5	x	x
C=CCN1C=C2C(=O)C(C)(OC(=O)CCC(=O)OC)C(=O)C=C2C=C1C1CC1 (configuration not stated)	-4.2	-0.9	-3.1	10.4	41.6	x	x
SMILES	ABHD5 PLIN5 PPI	B2AR ag	MC4R barr agon	MC4R antagonist	PfG6PD inh	MC4R barr ag	MOR DOR agonist
O=C(NC(=S)Nc1ccccc1)c1ccc(-c2ccccc2)cc1	-6.9	2.8	1.4	0.4	7.9	x	x
COc1cc(/C=N/n2nnnc2N)ccc1OCc1c(C)no[n+]1[O-]	-2.0	8.7	-1.0	3.5	-3.2	x	x
COc1ccc(N2CC(C(=O)NNC(=O)c3ccc(Br)cc3)CC2=O)c(OC)c1 (configuration not stated)	-0.9	-6.1	-3.4	-4.8	3.8	x	x
CCc1cccc(NC(=O)C(NC(=O)C2CCCCC2)C(C)C)c1 (configuration not stated)	0.6	-5.8	-0.7	10.5	-9.6	x	x
COc1ccc(/C(O)=C2/C(=O)C(=O)N(c3ncccn3)C2c2ccc(F)cc2)cc1 (configuration not stated)	0.5	2.0	1.3	8.1	-1.9	x	x
N#Cc1ccc(CN2CCN(C(=O)CCNS(=O)(=O)c3ccc(F)c(Cl)c3)CC2)cc1	-6.9	-4.1	-3.2	3.5	5.1	x	x
O=C(CSc1ccc(Cl)cc1)NC1CCCc2ccccc21 (configuration not stated)	3.5	22.4	10.9*	2.6	-15.6	3.0	5.5
COc1ccc(/C(C)=N/NC(=O)c2nnn(-c3nonc3N)c2CN(C)c2ccccc2)cc1	6.7	4.9	13.3*	-8.1	4.6	2.9	8.0
O=C(/C=C/c1ccc(Cl)cc1)NC(=S)Nc1ccc(N2CCOCC2)c(Cl)c1	-0.4	1.7	15.0*	11.0	23.2	7.2	4.5
CCCc1c(C(=O)N/N=C/c2c(OC)ccc3ccccc23)nnn1-c1nonc1N	-2.6	-10.2	24.6*	-0.8	11.4	11.1*	4.6
Nc1ccc(S(N)(=O)=O)cc1	-3.5	-11.2	-0.5	5.0	-3.0	x	x
COc1ccc(S(=O)(=O)N2CCC3(CC2)OCCN3S(=O)(=O)c2ccccc2)cc1OC	-4.1	9.9	-2.9	6.6	-6.3	x	x
COc1ccc(C(CCN2CCOCC2)c2c(O)cc(OC)cc2OC)cc1 (configuration not stated)	2.7	-1.3	0.2	0.2	9.2	x	x
CC(C)Oc1ccc(/C=C/C(=O)NCC2COc3ccccc3O2)cc1 (configuration not stated)	-9.7	58.4*	10.3*	3.7	24.0	1.3	3.4
Cc1ccc(NC(=O)NNC(=O)c2cc3ccccc3cc2O)cc1	-0.8	2.2	12.7*	2.3	-16.0	15.1*	6.3
Cc1ccc(Nc2nc(N)nc(CCl)n2)cc1	9.2	8.7	13.6*	9.0	13.4	16.9*	18.1*
COc1ccccc1NC(=O)CSc1nnc(C)s1	-0.7	-2.0	0.1	4.9	-11.7	x	x
CCc1cc2cccc(C)c2nc1SCC(=O)c1ccc(NC(C)=O)cc1	-5.0	-5.0	10.3*	-6.0	-15.0	2.4	2.9
CC1(Oc2ccc(Cl)cc2)CCN(Cc2ccc(-c3ccccn3)cc2)C1 (configuration not stated)	6.2	x	12.9*	3.0	x	7.2	7.7
CCCCCCCCNS(=O)(=O)CCNCCc1ccccc1	-0.9	-5.8	10.0*	3.7	6.7	16.4*	6.2
